Results from ChEMBL document CHEMBL4513216, “Probing the Open Global Health Chemical Diversity Library for Multistage-Active Starting Points for Next-Generation Antimalarials” (ACS Infect Dis, 2020).

Assay: Toxicity liver stage against HepG2, at 10uM
Format: cell-based
Parameters: test concentration 10 uM, cell line HepG2-A16-CD81EGFP
Settings: human, HepG2-A16-CD81EGFP cells; read-out: INHIBITION
Summary of the method: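 Uninfected HepG2-A16-CD81EGFP cells, 3 × 10^3 per well, 1536-well, plated on prespotted compound at 10 μM final, parasite-free screening media added to match infected plates; puromycin 10 μM positive, DMSO 0.5% negative; run in parallel with 48 h PbLuc assay at 37 °C, 5% CO2; viability by CellTiter-Glo luminescence, normalized to controls.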

## Cc1ccnc(NC(=O)c2ccc(Br)o2)c1
  cytotoxicity at 10 µM: -10.5%

## COCC(=O)Nc1ccc(-c2noc([C@@H]3CCCN3)n2)cn1
  cytotoxicity at 10 µM: -1.16%

## CC(C)NC(=O)NC[C@H]1OC[C@@H](NCc2ccncc2)[C@@H]1O
  cytotoxicity at 10 µM: -4.07%

## O=C1NC[C@H]2CN(Cc3nccs3)CCN12
  cytotoxicity at 10 µM: -4.9%

## COCCn1cc(CC(=O)Nc2nc3c(s2)CCC3)c2ccccc21
  cytotoxicity at 10 µM: 32.8%

## CC(C)(C)S(=O)(=O)c1ccc(N2CCN(c3ccccn3)CC2)nn1
  cytotoxicity at 10 µM: -3.3%

## COC(=O)c1ccc(C(=O)NCC(O)c2cccn2C)cc1 (stereo unspecified)
  cytotoxicity at 10 µM: -3.84%

## COc1ccc(C[C@H]2CNCC[C@@H]2OCC2CC2)cc1
  cytotoxicity at 10 µM: -1.24%

## O=C(NC1CCC1)C1CCC2(CN(C(=O)c3ccco3)C2)O1 (stereo unspecified)
  cytotoxicity at 10 µM: -144%

## c1nc2n(c1CN1CCOCC1)CCN(C1CCOC1)CC2 (stereo unspecified)
  cytotoxicity at 10 µM: -136%

## COCC(=O)N1CCc2nc(C(=O)Nc3cccnc3)sc2CC1
  cytotoxicity at 10 µM: 7.98%

## Cc1ccoc1C(=O)N1CCc2ncnc(-c3cnn(C)c3)c2CC1
  cytotoxicity at 10 µM: 16.9%

## Cn1cc(-c2cnc(N3CCOCC3)nc2)cc1C(=O)N1CCCC1
  cytotoxicity at 10 µM: -10.6%

## Cc1cccc(C(=O)Oc2cc(=O)n3cccc(C)c3n2)c1
  cytotoxicity at 10 µM: 1.11%

## O=C(NC1CCCC1)c1cc(Sc2ncccn2)ccn1
  cytotoxicity at 10 µM: -12.3%

## COCCNC(=O)Cn1c(-c2ccco2)cc2cccnc21
  cytotoxicity at 10 µM: -5.09%

## Nc1nccnc1C1CN(C(=O)COc2cccnc2)CCO1 (stereo unspecified)
  cytotoxicity at 10 µM: -1.83%

## COCCNc1nnc(-c2ccccn2)s1
  cytotoxicity at 10 µM: 6.1%

## Clc1ccc(CN(CCN2CCOCC2)Cc2cccnc2)c(Cl)c1
  cytotoxicity at 10 µM: -4.25%

## Cc1cc(C)n(CCCC(=O)N2CCc3ncc(Cl)cc3C2)n1
  cytotoxicity at 10 µM: -25.3%

## CN(CC1(O)CCCN(c2ccccn2)C1)C(=O)CC1CCOCC1 (stereo unspecified)
  cytotoxicity at 10 µM: -5.44%

## CC(NC(=O)c1cnccn1)c1nnc2ccccn12 (stereo unspecified)
  cytotoxicity at 10 µM: 5.1%

## CC1(C)COCCN1C(=O)CCc1nc(-c2ccc(Cl)cc2)no1
  cytotoxicity at 10 µM: 25.4%

## O=C(CNc1nc(C2CC2)ns1)N1CCc2sccc2C1
  cytotoxicity at 10 µM: 17.3%

## O=C(Nc1ccc(-c2ccccc2)cn1)C1CCN(C(=O)C2CC2)CC1
  cytotoxicity at 10 µM: -14.8%

## Cc1nc(CN2CCN(c3ccc(Cl)cn3)CC2)no1
  cytotoxicity at 10 µM: 1.3%

## Cc1ncncc1C(=O)N1CCCN(Cc2nccn2C(C)C)CC1
  cytotoxicity at 10 µM: 5.79%

## CCN(Cc1ccco1)C(=O)C1=NN(c2ccccc2)C(=O)CN1
  cytotoxicity at 10 µM: 6.35%

## CCN(CC(C)C#N)C(=O)CNc1ccc(F)c(C)c1 (stereo unspecified)
  cytotoxicity at 10 µM: 17.5%

## C=C(C)CN(CC)C(=O)c1cc(F)ccc1NS(C)(=O)=O
  cytotoxicity at 10 µM: -2.12%

## CS(=O)(=O)c1cccc(S(=O)(=O)NC(=O)c2cscn2)c1
  cytotoxicity at 10 µM: 1.33%

## COCCN(CCOC)C(=O)c1ccn(-c2ccccc2Cl)n1
  cytotoxicity at 10 µM: -1.59%

## CCOC(=O)N(C)C1CCN(Cc2ccsc2)CC1
  cytotoxicity at 10 µM: -0.572%

## CCc1nnc2n1CCN(C(=O)C(C)Oc1ccc(C#N)cc1)C2 (stereo unspecified)
  cytotoxicity at 10 µM: -7.04%

## CCN(CC)C(=O)CS(=O)(=O)c1cc(OC)c(OC)cc1C
  cytotoxicity at 10 µM: -2.58%

## CCn1ccnc1CN1CCN(c2ncnc3ccsc23)CC1
  cytotoxicity at 10 µM: 5.39%

## CC(NC(=O)NCc1cccc(CN2CCCC2)c1)c1nccs1 (stereo unspecified)
  cytotoxicity at 10 µM: -7.43%

## COc1ncccc1CNC(=O)c1c[nH]c(=O)c(Br)c1
  cytotoxicity at 10 µM: -2.62%

## Cc1noc(-c2cccnc2N2CCOC(C)(c3cnn(C)c3)C2)n1 (stereo unspecified)
  cytotoxicity at 10 µM: 4.08%

## O=C(N1CCN(CCO)CC1)C1(O)Cc2ccccc2C1
  cytotoxicity at 10 µM: -2.92%

## Cc1nn(C)c(N2CCCN(C)CC2)c1CNC(=O)CC1CCCC1
  cytotoxicity at 10 µM: -7.43%

## Cc1nonc1NC(=O)C1SCCc2sccc21 (stereo unspecified)
  cytotoxicity at 10 µM: -2.82%

## CC(C)(C)OC(=O)NCC1CCCCN1Cc1cccc(C(N)=O)c1 (stereo unspecified)
  cytotoxicity at 10 µM: -2.27%

## Cn1nc2c(cc1=O)CN(CC(=O)Nc1nncs1)CC2
  cytotoxicity at 10 µM: -9.55%

## CC(C)NC(=O)CCNC(=O)Nc1cccc(-c2nccn2C)c1
  cytotoxicity at 10 µM: -1.39%

## CN(CC(=O)Nc1cc(-c2cc(Cl)cc(Cl)c2)[nH]n1)S(C)(=O)=O
  cytotoxicity at 10 µM: 6.72%

## C1CN(c2nc(C3CC3)ns2)CCS1
  cytotoxicity at 10 µM: -11.6%

## COc1ccc2cc(CN(C)C(C)c3nc(C(C)(C)C)no3)ccc2c1 (stereo unspecified)
  cytotoxicity at 10 µM: 1.44%

## Cc1csc(C2CCCCN2C(=O)Cn2cncn2)n1 (stereo unspecified)
  cytotoxicity at 10 µM: -0.0679%

## Cc1cccn2cc(CN3CCCC(c4noc(C5CC5)n4)C3)nc12 (stereo unspecified)
  cytotoxicity at 10 µM: 2.29%

## CN(Cc1ccco1)C(=O)NCC(c1cccs1)N(C)C (stereo unspecified)
  cytotoxicity at 10 µM: 4.38%

## CS(=O)(=O)NCC1CCCCN1C(=O)c1ccc(Br)s1 (stereo unspecified)
  cytotoxicity at 10 µM: 1.58%

## CNC(=O)NC(C)c1nc(-c2ccccc2)c[nH]1 (stereo unspecified)
  cytotoxicity at 10 µM: 0.995%

## CC(C)CC(C(=O)N(C)Cc1ncnn1C)N1CCCCC1=O (stereo unspecified)
  cytotoxicity at 10 µM: -0.159%

## O=c1[nH]nc(CNc2ncc(Br)cn2)[nH]1
  cytotoxicity at 10 µM: -5.12%

## CC(=O)Nc1ccc(CNc2ccn(Cc3ccccc3)n2)cc1
  cytotoxicity at 10 µM: 10.1%

## CC(=O)c1cc(C(=O)NC2(c3ccccc3)CCC2)n(C)c1
  cytotoxicity at 10 µM: -11.7%

## NC(=O)N1CCCN(C(=O)Nc2cc(-n3cccc3)ccc2F)CC1
  cytotoxicity at 10 µM: -2.09%

## CCC(C)NC(=O)CS(=O)(=O)Cc1cc(C)ccc1C (stereo unspecified)
  cytotoxicity at 10 µM: -3.06%

## CC(=O)N(C)Cc1cccc(NC(=O)N(C)Cc2nccs2)c1
  cytotoxicity at 10 µM: -6.77%

## CN1CC(C(=O)NCCc2ccc(F)c(Br)c2)CC1=O (stereo unspecified)
  cytotoxicity at 10 µM: 3.57%

## CC(C)CNC(=O)CSc1nnc(OC(C)C)s1
  cytotoxicity at 10 µM: 1.97%

## CCCn1ccc2cc(NC(=O)NCCn3cnnc3CC)ccc21
  cytotoxicity at 10 µM: 2.47%

## Cc1nn(CCO)c(C)c1CNC1CCC(C)(C)c2ccccc21 (stereo unspecified)
  cytotoxicity at 10 µM: -3.34%

## COc1ccc(CCC2CCCN(C(=O)CCc3cc(O)no3)C2)cc1 (stereo unspecified)
  cytotoxicity at 10 µM: -3.66%

## O=C(CN1C(=O)CCNC1=O)N1CCOC(c2ccc(Cl)c(Cl)c2)C1 (stereo unspecified)
  cytotoxicity at 10 µM: 6.28%

## Cc1cc(C)c(-n2cc(CCO)cn2)cc1C
  cytotoxicity at 10 µM: 0.334%

## COc1ccccc1[C@@H]1CN(Cc2c(C)noc2C)C[C@H]1C(=O)O
  cytotoxicity at 10 µM: -9.94%

## Clc1cc(NCc2ccncc2)nc2[nH]ccc12
  cytotoxicity at 10 µM: 6.58%

## CC(C)N1CCCC(C(=O)NCc2noc(Cc3ccccc3)n2)C1 (stereo unspecified)
  cytotoxicity at 10 µM: -1.49%

## CN(Cc1cnccn1)CC1CCOc2ccccc2C1 (stereo unspecified)
  cytotoxicity at 10 µM: -3.75%

## c1ccc2sc(N3CCCC4(CCOC4)C3)nc2c1 (stereo unspecified)
  cytotoxicity at 10 µM: -5.08%

## Cc1ccccc1[C@@H]1CN(CCCS(=O)(=O)N(C)C)C[C@H]1C(=O)O
  cytotoxicity at 10 µM: -5.51%

## COc1ccccc1CN1C(=O)O[C@@H]2CN(Cc3cccc(C)n3)C[C@@H]21
  cytotoxicity at 10 µM: 2.64%

## CN(C)C(=O)c1ccc2c(c1)N(C)C(CC(=O)NCCOCCO)CO2 (stereo unspecified)
  cytotoxicity at 10 µM: -7.96%

## Cc1nccc(-c2ccccc2)c1C(=O)N1CCC2(CC(=O)NC2=O)C1 (stereo unspecified)
  cytotoxicity at 10 µM: -2.12%

## Cc1n[nH]c(C)c1CC(=O)N1CCCN(C)C2(CCN(C)CC2)C1
  cytotoxicity at 10 µM: 11.7%

## COc1ccc(OCc2nc(C(=O)N3CCC(NC(C)=O)C3)co2)cc1 (stereo unspecified)
  cytotoxicity at 10 µM: -1.21%

## CN(Cc1noc2c1CCCC2)C(=O)CN1C(=O)COc2ccccc21
  cytotoxicity at 10 µM: -55.1%

## O=C(O)C1(O)CCN(c2ccnc3c(C(F)(F)F)cccc23)CC1
  cytotoxicity at 10 µM: 5.56%

## COc1ccc([C@@H]2CN(c3cc(C(=O)O)ccn3)C[C@H]2N(C)C)cc1
  cytotoxicity at 10 µM: 10.3%

## CCC1c2cccn2CCN1C(=O)c1ccno1 (stereo unspecified)
  cytotoxicity at 10 µM: -8.58%

## Cc1ccccc1CN(C)C(=O)CN1CCCC(Cn2cncn2)C1 (stereo unspecified)
  cytotoxicity at 10 µM: -2.87%

## Cc1cc(CN(C)CC(c2cccs2)N2CCOCC2)on1 (stereo unspecified)
  cytotoxicity at 10 µM: 0.049%

## Cc1nc(C)n(CC2CCCN(Cc3ccc4c(c3)OCCO4)C2)n1 (stereo unspecified)
  cytotoxicity at 10 µM: -18.9%

## O=C(NCc1nn(-c2ccccc2)c2c1CCC2)N1CCCC(O)C1 (stereo unspecified)
  cytotoxicity at 10 µM: -10.2%

## COC(=O)c1cc(C(=O)N2CCOC(C)(C)C2)n(-c2ccccc2)n1
  cytotoxicity at 10 µM: -2.81%

## Cc1cnn(CCNCc2nc(-c3ccccn3)no2)c1
  cytotoxicity at 10 µM: -8%

## Cn1c(CN2CCCC(c3noc(C4CC4)n3)C2)cc(=O)n(C)c1=O (stereo unspecified)
  cytotoxicity at 10 µM: -11.2%

## CC(C)c1ccc(OCC(=O)N2CCOCC2c2ncon2)cc1 (stereo unspecified)
  cytotoxicity at 10 µM: -9.01%

## O=C(NCCOC1CCCC1)c1ccc(-c2ccco2)[nH]c1=O
  cytotoxicity at 10 µM: -20%

## Cc1ccc(S(=O)(=O)NCc2cccc(C(=O)N3CCCC3)c2)cc1F
  cytotoxicity at 10 µM: -14.5%

## COc1cccc(COCC(=O)N2CCCC2Cn2cccn2)c1 (stereo unspecified)
  cytotoxicity at 10 µM: -0.153%

## c1ccc2oc(CN3CCOC(Cn4cccn4)C3)nc2c1 (stereo unspecified)
  cytotoxicity at 10 µM: -18.2%

## CNC(=O)[C@@H](c1ccccc1F)N1CCC[C@H]1C(=O)NC1CCCC1
  cytotoxicity at 10 µM: 0.344%

## CC(C)OCCCN(Cc1cnn(C)c1)Cc1ccccn1
  cytotoxicity at 10 µM: 1.24%

## O=S(=O)(C1CC1)N1CCn2cc(CNc3ccccn3)nc2C1
  cytotoxicity at 10 µM: 8.04%

## O=C(NCc1cccnc1)C1=NOC2(CCN(C(=O)N3CCCC3)C2)C1 (stereo unspecified)
  cytotoxicity at 10 µM: -4.8%

## CC(=O)N1Cc2nccn2CC(CNC(=O)c2cccnc2)C1 (stereo unspecified)
  cytotoxicity at 10 µM: -146%

## c1cncc(-c2ncnc3c2CCN(Cc2cccs2)CC3)c1
  cytotoxicity at 10 µM: 19.9%

## Cc1cnc(N2CCCC3(CCN(Cc4csc(C)n4)C3=O)C2)nc1 (stereo unspecified)
  cytotoxicity at 10 µM: -5.15%

## COCCN1CCO[C@H]2CN(C(=O)c3ccncc3F)C[C@H]21
  cytotoxicity at 10 µM: -141%

## O=C(NC1CC1)[C@@H]1CCO[C@@H]2CCN(C3CCOCC3)C[C@H]21
  cytotoxicity at 10 µM: -9.99%

## CCc1ncnc2c1CCN(C(=O)c1ccncc1F)CC2
  cytotoxicity at 10 µM: -88.5%

## O=C(NCc1cccs1)[C@H]1CC[C@@H]2[C@@H](CCN2c2ncccn2)O1
  cytotoxicity at 10 µM: -24.2%

## Cn1nnc2c1CCN(Cc1ccco1)C2COCc1ccccc1 (stereo unspecified)
  cytotoxicity at 10 µM: -133%

## CN(C)C1COC2(CCN(Cc3ccc4c(c3)OCO4)CC2)C1 (stereo unspecified)
  cytotoxicity at 10 µM: -5.19%

## O=C1N(c2cccnc2)CCC12CCCN(Cc1cccnc1)C2 (stereo unspecified)
  cytotoxicity at 10 µM: 0.951%

## Cc1ncsc1CN1C[C@@H]2COC[C@]2(CNC(=O)c2ccccc2)C1
  cytotoxicity at 10 µM: -2.39%

## COCC1CC2(CCN(Cc3nccn3C)CC2)CN1c1ncccn1 (stereo unspecified)
  cytotoxicity at 10 µM: 5.1%

## Cc1cccc(C(=O)N2C[C@@H]3C(CC(=O)NC(C)C)[C@@H]3C2)n1 (stereo partly specified)
  cytotoxicity at 10 µM: -3.69%
